Activity calls are given as the source filed them. No cut-off for these calls is given here.
Tests used:
HepG2 = assay: Cytotoxicity against human HepG2 cells incubated for 24 hrs by resorufin based fluorescence assay; type: toxicity, cell-based; settings: hepg2, 24 h
Outline: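 HepG2 cells grown in DMEM with 10% FBS and 1% penicillin–streptomycin at 37 °C, 5% CO2, seeded for exponential growth. Two-fold serial dilutions of compound added at 0.3% v/v final DMSO for 24 h. PrestoBlue viability read as resorufin fluorescence (544/590 nm). Controls were untreated, DMSO-only and 1% SDS. EC50 from three independent experiments.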

[1] = molecular target: Metallo-beta-lactamase type 2 (Bacteria) (UniProt C7C422); assay: (§1) Inhibition of bacterial metallo-beta-lactamase NDM-1 preincubated for 5 mins followed by imipenem addition by spectrophotometer analysis
Outline: (§2)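 Purified NDM-1 (10 nM) in 50 mM HEPES pH 7.2 with 100 μM ZnCl2, 2.5% DMSO and 400 μg ml−1 BSA, preincubated with inhibitor (twelve concentrations, 0–800 μM) at 25 °C for 5 min. Reaction started with 100 μM imipenem and absorbance read at 300 nm. Triplicates; IC50 from initial velocities by log[inhibitor] vs. response fit.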

Bacteria = assay: Inhibition of bacterial metallo-beta-lactamase VIM-2 preincubated for 5 mins followed by nitrocefin addition by spectrophotometer analysis
Outline: as §2, with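 “VIM-2 (0.1” for “NDM-1 (10”, “nitrocefin” for “imipenem”, “482” for “300”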

[2] = molecular target: Metallo-beta-lactamase type 2 (Bacteria, UniProt C7C422); assay: as §1; outline: as §2
Chain of Metallo-beta-lactamase type 2 (C7C422 whole entry): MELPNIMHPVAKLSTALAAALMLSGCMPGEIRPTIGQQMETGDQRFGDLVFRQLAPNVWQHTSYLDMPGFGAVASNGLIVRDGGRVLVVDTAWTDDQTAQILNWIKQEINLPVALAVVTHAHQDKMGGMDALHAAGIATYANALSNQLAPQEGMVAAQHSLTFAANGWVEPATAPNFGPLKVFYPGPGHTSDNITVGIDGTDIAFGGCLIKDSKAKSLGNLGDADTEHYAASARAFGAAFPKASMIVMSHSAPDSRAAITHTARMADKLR

Chain of Metallo-beta-lactamase type 2 (Bacteria) (C7C422 whole entry): as above

Compound | Activity (HepG2) | inhibition [1] | inhibition (Bacteria) | IC50 [2]
Cc1[nH]c(=S)sc1CC(=O)NC(C1CCCCN1)P(=O)(O)O.Cl (stereo in doubt; form 1) | Non-Toxic | – | – | –
O=C(NC(C1CCCCN1)P(=O)(O)O)c1cc2c(s1)CCCC2 (stereo in doubt; form 2) | – | inactive | – | –
O=C(NC(C1CCCCN1)P(=O)(O)O)c1cc2c(s1)CCCC2 (stereo in doubt; form 1) | – | inactive | – | –
Cl.O=C(NC(C1CCCCN1)P(=O)(O)O)c1cc2ccccc2s1 (stereo not drawn) | Non-Toxic | – | – | –
Cl.O=C(NC(C1CCCCN1)P(=O)(O)O)c1cc2c(s1)CCCC2 (stereo in doubt; form 1) | Non-Toxic | – | – | –
Cc1[nH]c(=S)sc1CC(=O)NC(C1CCCCN1)P(=O)(O)O (stereo in doubt; form 2) | – | inactive | inactive | –
O=C(NC(C1CCCCN1)P(=O)(O)O)c1scc2c1CCCC2 (stereo in doubt; form 2) | – | inactive | – | –
Cl.O=C(Cc1csc2ccccc12)NC(C1CCCCN1)P(=O)(O)O (stereo not drawn) | Non-Toxic | – | inactive | –
Cl.O=C(NC(C1CCCCN1)P(=O)(O)O)c1cccs1 (stereo not drawn) | Non-Toxic | – | – | –
O=C(NC(C1CCCCN1)P(=O)(O)O)c1scc2c1CCCC2 (stereo in doubt; form 1) | – | inactive | – | –
Cc1[nH]c(=S)sc1CC(=O)NC(C1CCCCN1)P(=O)(O)O (stereo in doubt; form 1) | – | inactive | – | –
Cl.O=C(NC(C1CCCCN1)P(=O)(O)O)c1scc2c1CCCC2 (stereo in doubt; form 1) | Non-Toxic | – | – | –
O=C(NC(C1CCCCN1)P(=O)(O)O)c1csc2ccccc12 (stereo in doubt; form 2) | – | inactive | – | –
O=C(NC(C1CCCCN1)P(=O)(O)O)c1csc2ccccc12 (stereo in doubt; form 1) | – | inactive | – | –
Cl.O=C(NC(C1CCCCN1)P(=O)(O)O)c1ccsc1 (stereo not drawn) | Non-Toxic | – | – | –
Cl.O=C(NC(C1CCCCN1)P(=O)(O)O)c1csc2c1CCCC2 (stereo not drawn) | Non-Toxic | inactive | – | 76 µM
Cl.O=C(NC(C1CCCCN1)P(=O)(O)O)c1csc2ccccc12 (stereo in doubt; form 1) | Non-Toxic | – | – | –
Cl.O=C(Cc1cccs1)NC(C1CCCCN1)P(=O)(O)O (stereo not drawn) | Non-Toxic | – | inactive | –
Cl.O=C(Cc1ccsc1)NC(C1CCCCN1)P(=O)(O)O (stereo not drawn) | Non-Toxic | – | inactive | –
Cl.O=C(Cc1cc2ccccc2s1)NC(C1CCCCN1)P(=O)(O)O (stereo not drawn) | Non-Toxic | inactive | – | 22.4 µM
